According to ChEMBL document CHEMBL3259569 (J Med Chem, 2014):
Calls of active or inactive are those of the source. No cut-off for these calls is given here.

Assays:
HCT-116 [1] = test: Induction of apoptosis in p53 knock down human HCT116 cells assessed as PARP cleavage at 1 uM after 24 hrs by immunoblotting analysis; format: functional, cell-based
HCT-116 [2] = test: Induction of apoptosis in human HCT116 cells assessed as accumulation at sub-G1 phase after 24 hrs by propidium iodide staining-based flow cytometric analysis; format: functional, cell-based
In short: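 HCT116 cells treated with indicated concentrations for 24 h; DNA content analyzed by flow cytometry for cell cycle distribution and sub-G1 fraction; means of at least three independent experiments.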

HCT-116 [3] = test: Induction of apoptosis in human HCT116 cells assessed as accumulation at sub-G1 phase at 1 uM by propidium iodide staining-based flow cytometric analysis; format: functional, cell-based; conditions: TDE = time-dependent effect
In short: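 HCT116 cells exposed to 1 μM compound for varying time intervals; sub-G1 population quantified by flow cytometry.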

Histone deacetylase 1 = Histone deacetylase 1 (Homo sapiens, UniProt Q13547); test: Inhibition of HDAC1 (unknown origin) using RHKK(Ac) (379 to 382) p53 peptide as substrate by fluorescence assay
Sequence of Histone deacetylase 1 (Q13547 whole entry): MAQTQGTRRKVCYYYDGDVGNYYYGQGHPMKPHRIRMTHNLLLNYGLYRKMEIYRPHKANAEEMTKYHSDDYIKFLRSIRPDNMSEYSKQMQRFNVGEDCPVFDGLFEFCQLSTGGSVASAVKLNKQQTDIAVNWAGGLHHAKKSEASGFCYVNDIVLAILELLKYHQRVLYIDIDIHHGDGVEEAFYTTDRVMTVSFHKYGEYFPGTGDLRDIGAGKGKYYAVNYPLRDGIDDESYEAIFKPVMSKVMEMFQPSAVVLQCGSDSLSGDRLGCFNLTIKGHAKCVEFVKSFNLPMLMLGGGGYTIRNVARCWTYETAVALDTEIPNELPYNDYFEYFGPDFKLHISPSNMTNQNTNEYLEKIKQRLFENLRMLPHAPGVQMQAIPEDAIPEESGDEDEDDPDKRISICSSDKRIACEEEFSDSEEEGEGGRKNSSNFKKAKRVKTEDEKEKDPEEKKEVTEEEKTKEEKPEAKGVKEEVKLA

Histone deacetylase 7 = biological target: T1, Histone deacetylase 7 (Homo sapiens, UniProt Q8WUI4); test: Inhibition of HDAC7 (unknown origin) by fluorescence assay
T1 sequence (Q8WUI4 whole entry): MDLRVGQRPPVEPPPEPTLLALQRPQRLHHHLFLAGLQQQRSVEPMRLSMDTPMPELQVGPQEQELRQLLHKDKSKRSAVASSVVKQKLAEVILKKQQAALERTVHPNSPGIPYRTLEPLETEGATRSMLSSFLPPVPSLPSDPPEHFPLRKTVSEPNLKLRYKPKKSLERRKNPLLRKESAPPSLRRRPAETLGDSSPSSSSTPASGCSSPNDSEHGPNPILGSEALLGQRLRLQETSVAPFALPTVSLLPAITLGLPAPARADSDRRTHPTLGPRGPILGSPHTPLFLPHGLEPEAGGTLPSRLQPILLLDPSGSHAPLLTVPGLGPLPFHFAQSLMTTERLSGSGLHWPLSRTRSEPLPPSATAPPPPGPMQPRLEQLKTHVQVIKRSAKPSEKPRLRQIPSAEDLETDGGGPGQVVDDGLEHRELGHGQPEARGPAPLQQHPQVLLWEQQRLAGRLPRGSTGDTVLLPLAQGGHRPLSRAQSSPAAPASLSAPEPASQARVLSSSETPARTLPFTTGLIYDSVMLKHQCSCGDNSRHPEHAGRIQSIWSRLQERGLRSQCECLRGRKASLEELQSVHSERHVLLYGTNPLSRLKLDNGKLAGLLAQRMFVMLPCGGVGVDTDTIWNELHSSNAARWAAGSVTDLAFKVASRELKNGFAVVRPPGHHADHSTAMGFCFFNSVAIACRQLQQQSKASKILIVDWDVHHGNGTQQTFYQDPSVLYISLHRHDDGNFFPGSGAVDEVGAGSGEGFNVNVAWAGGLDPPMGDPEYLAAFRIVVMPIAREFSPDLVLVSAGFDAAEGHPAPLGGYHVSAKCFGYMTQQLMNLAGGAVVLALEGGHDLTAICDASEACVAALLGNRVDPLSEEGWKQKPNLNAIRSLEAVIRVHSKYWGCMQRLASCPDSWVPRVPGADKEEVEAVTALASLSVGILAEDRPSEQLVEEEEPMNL
In short: (§1)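 Run by a contract testing lab. Compounds were dissolved in DMSO and tested in 10-dose IC50 mode, using 3-fold serial dilution starting at 10 μM. IC50 was taken from the dose series.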

[4] = biological target: T2, Polyamine deacetylase HDAC10 (Homo sapiens, UniProt Q969S8); test: Inhibition of HDAC10 (unknown origin) by fluorescence assay; in short: as §1
T2 sequence (Q969S8 whole entry): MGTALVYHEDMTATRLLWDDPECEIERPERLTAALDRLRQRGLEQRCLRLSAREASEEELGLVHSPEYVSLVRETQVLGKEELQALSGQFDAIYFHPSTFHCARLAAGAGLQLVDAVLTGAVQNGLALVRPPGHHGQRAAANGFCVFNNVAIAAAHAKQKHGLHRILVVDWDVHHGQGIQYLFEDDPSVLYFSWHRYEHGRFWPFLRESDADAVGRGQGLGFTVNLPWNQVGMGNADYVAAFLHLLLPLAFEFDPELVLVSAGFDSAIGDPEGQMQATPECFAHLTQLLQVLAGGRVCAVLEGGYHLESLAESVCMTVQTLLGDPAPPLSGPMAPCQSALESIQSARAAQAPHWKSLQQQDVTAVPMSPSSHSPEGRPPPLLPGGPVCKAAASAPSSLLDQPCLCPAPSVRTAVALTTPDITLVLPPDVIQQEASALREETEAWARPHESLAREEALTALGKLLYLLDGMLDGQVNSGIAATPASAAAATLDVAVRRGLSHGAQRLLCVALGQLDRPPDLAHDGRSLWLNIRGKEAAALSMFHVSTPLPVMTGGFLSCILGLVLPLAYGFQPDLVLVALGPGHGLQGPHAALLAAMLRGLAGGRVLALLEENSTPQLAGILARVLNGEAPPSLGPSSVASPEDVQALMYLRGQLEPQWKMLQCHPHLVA

Mus musculus = test: Toxicity in ICR mouse assessed as change in body weight at 400 to 1000 mg/kg, po treated for 7 days measured for 1 week; format: organism-based; set-up: dose 400-1000 mg/kg, route oral; conditions: in vivo, 168 h
In short: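 ICR mice fasted overnight, then given vehicle (0.2 mL/20 g) or compound orally at 400, 600 or 1000 mg/kg (n = 10/group) daily for 7 days, then monitored 1 week; weighed daily for 1 week, then twice weekly; 2/10 deaths defines toxic dose.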

[5] = AUC (0 to infinity) in ICR mouse at 2 mg/kg, iv by LC-MS/MS analysis; format: ADME, organism-based; set-up: time infinity, dose 2 mg/kg, route intravenous; conditions: plasma
[6] = Half life in ICR mouse at 2 mg/kg, iv by LC-MS/MS analysis; format: ADME, organism-based; set-up: dose 2 mg/kg, route intravenous; conditions: in vivo
[7] = AUC (0 to infinity) in ICR mouse at 10 mg/kg, po by LC-MS/MS analysis; format: ADME, organism-based; set-up: time infinity, dose 10 mg/kg, route oral; conditions: plasma
Histone deacetylase = test: Inhibition of HDAC in human HeLa cell nuclear extract using Boc-Lys(Ac)-AMC as substrate after 30 mins by fluorimetric analysis; format: protein assay
KB = test: Cytotoxicity against human KB cells by MTT assay; format: functional, cell-based
HCT-116 [8] = test: Cytotoxicity against human HCT116 cells by MTT assay; format: functional, cell-based
[9] = Cytotoxicity against human HONE1 cells by MTT assay; format: functional, cell-based

O=C(/C=C/c1cccc(S(=O)(=O)n2ccc3cccnc32)c1)NO
Activity (HCT-116 [1]): inactive | Activity (HCT-116 [2]): Dose-dependent effect | Activity (HCT-116 [3]): tde | IC50 (Histone deacetylase 1): 0.31 µM | IC50 (Histone deacetylase 7): 4.11 µM | IC50 [4]: 4.13 µM | Activity (Mus musculus): Non-toxic | AUC(0-inf) [5]: 0.289 µg·h/mL | half-life [6]: 2.5 h | AUC(0-inf) [7]: 0.466 µg·h/mL | IC50 (Histone deacetylase): 0.1 µM | IC50 (KB): 0.76 µM | IC50 (HCT-116 [8]): 0.39 µM | IC50 [9]: 1.2 µM
